Measured values of several laboratories.
Each line is one published result; the experiments were not run side by side.
Cell line: MCF7
Effect on: cell growth or viability

| Compound | test | setting | IC50 |
| --- | --- | --- | --- |
| Cc1ccc2nc(-c3ccc(Cl)cc3)[nH]c2c1 | MTT | 48 h | 25.6 µM |
| CSc1nc(/N=C/c2cc([N+](=O)[O-])ccc2O)n(-c2ccc(C(=O)O)cc2)n1 | MTT |  | 20 µM |
| Cc1ccc2nc(-c3cccnc3)[nH]c2c1 | MTT | 48 h | 51.1 µM |
| O=C(NC(=S)Nc1ccccc1)c1ccc2ccccc2c1 |  | 48 h | 5.11 µM |
| O=[N+]([O-])c1ccc(-c2nc3ccccc3[nH]2)cc1 | MTT | 48 h | 27.2 µM |
| CCOc1cc(OCC)cc(C(=O)O[C@@H]2CN3Cc4c(cc5c(c4OC)OCO5)[C@@]24C=C[C@H](OC)C[C@@H]34)c1 | WST-1 |  | 6.3 µM |
| O=C(NC(=S)NCc1ccc(CNC(=S)NC(=O)c2ccc3ccccc3c2)cc1)c1ccc2ccccc2c1 |  | 48 h | 1.19 µM |
| C=CCn1c(-c2ccc(Cl)c(Cl)c2)nc2ccccc21 | MTT |  | 50 µM |
| O=C(N/N=C/c1cccn1CCCN1CCCC1)Nc1cc2c(Nc3ccc(F)c(Cl)c3)ncnc2cc1O[C@H]1CCOC1 | MTT | 72 h | 2.41 µM |
| O=S(=O)(NN=Cc1cn(CCN2CCOCC2)c2ccccc12)c1ccc(Cl)cc1 | MTT | 48 h | 13.2 µM |
| CC(C)Cc1ccc(-c2nn(-c3ccc(S(C)(=O)=O)cc3)cc2/C=N/N=c2\[nH]c(-c3ccc([N+](=O)[O-])cc3)cs2)cc1 | MTT | 48 h | 2.85 µM |
| Oc1ncnc2cc(Nc3nc(-c4ccccc4)cs3)ccc12 | MTT |  | 6.21 µM |
| Cc1ccc2nc(-c3ccc(Cl)c(Cl)c3)n(Cc3ccccc3)c2c1 | MTT |  | 80.5 µM |
| Cc1ccc(S(=O)(=O)NN=Cc2cn(CCN3CCOCC3)c3ccccc23)cc1 | MTT | 48 h | 61.1 µM |
| O=C(/N=C1\SCC(=O)N1C1CCCCC1)c1ccc2ccccc2c1 |  | 48 h | 7.96 µM |
| COc1cccc2c1C(=O)c1c(O)c3c(c(O)c1C2=O)C[C@@](O)(C(=O)CO)C[C@@H]3O[C@H]1C[C@H](N)[C@H](O)[C@H](C)O1 | MTT |  | 19.7 µM |
| COc1ccc(-c2nn(-c3ccc(S(C)(=O)=O)cc3)cc2/C=N/N=c2\[nH]c(-c3ccc(Br)cc3)cs2)cc1 | MTT | 48 h | 3.18 µM |
| CC(C)C(=O)Nc1ccc([N+](=O)[O-])c(C(F)(F)F)c1 | CCK-8 | 48 h | 39 µM |
| COc1cc2ncnc(Nc3ccc(F)c(Cl)c3)c2cc1NC(=O)N/N=C/CN(C)C | MTT | 72 h | 5.38 µM |
| CC1(C)CC[C@]2(C)CC[C@]3(C)C(=CC[C@@H]4[C@@]5(C)CC[C@H](O)C(C)(C)[C@@H]5CC[C@]43C)[C@@H]2C1 | WST-1 | 48 h | 63.6 µM |
| CS(=O)(=O)c1ccc(-n2cc(/C=N/N=c3\[nH]c(-c4ccc([N+](=O)[O-])cc4)cs3)c(-c3ccc([N+](=O)[O-])cc3)n2)cc1 | MTT | 48 h | 10.1 µM |
| CN1CCN(CCCn2cccc2/C=N/NC(=O)Nc2cc3c(Nc4ccc(F)c(Cl)c4)ncnc3cc2O[C@H]2CCOC2)CC1 | MTT | 72 h | 2.12 µM |
| CSc1nc(/N=C/c2cc(C)ccc2O)n(-c2ccc(C(=O)O)cc2)n1 | MTT |  | 23.9 µM |
| O=C(NC(=S)NC1CCCCC1)c1ccc2ccccc2c1 |  | 48 h | 5.22 µM |
| O=C1C[C@@H](c2ccc(O)cc2)Oc2cc(O)cc(O)c21 | MTT | 48 h | 4.75 µM |

| Compound | test | setting | IC50 |
| --- | --- | --- | --- |
| CCOc1ccc(-c2nc3ccccc3n2Cc2ccccc2)cc1 | MTT |  | 40.1 µM |
| COc1cc2ncnc(Nc3ccc(F)c(Cl)c3)c2cc1NC(=O)N/N=C/c1cccn1CCCN(C)C | MTT | 72 h | 1.26 µM |
| CCOc1ccc(-c2nc3ccccc3[nH]2)cc1 | MTT | 48 h | > 100 µM |
| O=Cc1ccc(CO)o1 | WST-1 | 48 h | 46.2 µM |
| Cc1cc(C)n(-c2nc(Nc3ccc(Cl)cc3)nc(-n3nc(C)cc3C)n2)n1 | MTT | 72 h | 2.29 µM |
| C#Cc1cccc(Nc2ncnc3cc(OCCOC)c(OCCOC)cc23)c1 | MTT |  | 3.16 µM |
| COc1cc2ncnc(Nc3ccc(F)c(Cl)c3)c2cc1NC(=O)N/N=C/c1cccn1CCN(C)C | MTT | 72 h | 3.21 µM |
| CC/C(=C(/c1ccc(OCCNC)cc1)c1ccc(B2OC(C)(C)C(C)(C)O2)cc1)c1ccccc1 |  | 5 days | 0.708 µM |
| F[B-](F)(F)F.[Fe+3].c1cc[cH-]c1.c1cc[cH-]c1 | MTT |  | 150 µM |
| O=C1Nc2c(C(F)(F)F)cccc2C1(c1ccc(OC(F)(F)F)cc1)c1c(F)cc(O)cc1F (stereo not shown) | resazurin | 24 h | 0.549 µM |
| CC1CCC(OCn2c[n+](Cc3ccccc3)c3ccccc32)CC1 (stereo not shown) | MTT | 72 h | 27 µM |
| CCN(CC)CCn1cccc1/C=N/NC(=O)Nc1cc2c(Nc3ccc(F)c(Cl)c3)ncnc2cc1OC | MTT | 72 h | 0.57 µM |
| COc1cccc2c1C(=O)c1c(O)c3c(c(O)c1C2=O)C[C@@](O)(C(=O)CO)C[C@@H]3O[C@H]1C[C@H](N)[C@H](O)[C@H](C)O1 | resazurin | 72 h | 0.24 µM |
| COc1cc(CNCC2CCNCC2)ccc1OCc1cccc(C)c1 | MTT | 72 h | > 100 µM |
| Oc1c(Br)cc(Br)c2cccnc12 | MTT | 48 h | > 100 µM |
| CCN(CC)CCn1cccc1/C=N/NC(=O)Nc1cc2c(Nc3ccc(F)c(Cl)c3)ncnc2cc1O[C@H]1CCOC1 | MTT | 72 h | 1.28 µM |
| Clc1ccnc2c1ccc1c(Cl)ccnc12 | MTT | 48 h | > 50 µM |
| CC(=O)O[C@H]1C(=O)[C@@]2(C)[C@H]([C@H](OC(=O)c3ccccc3)[C@]3(O)C[C@H](OC(=O)[C@H](O)[C@@H](NC(=O)c4ccccc4)c4ccccc4)C(C)=C1C3(C)C)[C@]1(OC(C)=O)CO[C@@H]1C[C@@H]2O | MTT | 48 h | 0.006 µM |
| FC(F)(F)c1cccc(Nc2ncnc3ccc(-c4ccc(Cl)cc4)cc23)c1 | MTT | 24 h | 12.3 µM |
| CC(=O)OC[C@H]1O[C@@H]([S-])[C@H](OC(C)=O)[C@@H](OC(C)=O)[C@@H]1OC(C)=O.CCP(CC)CC.[Au+] | resazurin |  | 5.2 µM |
| FC(F)(F)c1cccc(Nc2ncnc3ccc(-c4ccc(CN5CCOCC5)cc4)cc23)c1 | MTT | 24 h | 4.05 µM |
| Cc1ccc2nc(-c3ccccc3Cl)[nH]c2c1 | MTT | 48 h | > 100 µM |
| Oc1cccc(-c2ccc3ncnc(Nc4cccc(C(F)(F)F)c4)c3c2)c1 | MTT | 24 h | 18.1 µM |
| O=S(=O)(Cc1ccccc1)NN=Cc1cn(CCN2CCOCC2)c2ccccc12 | MTT | 48 h | 62.5 µM |
